A short description of data set [1]: Inhibition of Respiratory syncytial virus B WST RNA-directed RNA polymerase L infected in human Hep2 cells assessed as reduction in virus-induced cytopathic effect measured after 6 days by resazurin dye based fluorescence assay. It is filed as cell-based. The conditions noted are these: HEp-2, 144 h. The gist of the method:
(§1)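 Read-out is cytopathic effect of RSV infection in HEp-2 cells. IC50 is the concentration reducing CPE by 50%. Values averaged from 2 experiments.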
For orientation: Damage to the host cells serves as the signal in cytopathic effect assays.

The nature of data set [2]: Inhibition of RSV A2 RNA-directed RNA polymerase L infected in human Hep2 cells assessed as reduction in virus-induced cytopathic effect measured after 5 days by resazurin dye based fluorescence assay. To be noted: human respiratory syncytial virus, HEp-2, 120 h. It is filed as cell-based. The gist of the method:
as §1

Data set [3] can be described thus: Cytotoxicity against human Hep2 cells. To be noted: HEp-2 cells. It is filed as cell-based.
The test system of data set [4] is Human respiratory syncytial virus A2. Kind of data set: Antiviral activity against Respiratory syncytial virus A2 infected in human Hep2 cells at 0.001 to 3.125 ug/ml after 6 passages. It is filed as functional, cell-based.
Data set [5] shares this test system. The data set is described as follows: Inhibition of Respiratory syncytial virus A2 RNA-directed RNA polymerase L by luciferase reporter-based RSV minigenome assay. A general note: A reporter such as luciferase makes a cellular process visible.
Another data set has as its target T1, Nucleoprotein (Human respiratory syncytial virus A (strain A2), UniProt P03418).
T1 sequence (P03418 whole entry): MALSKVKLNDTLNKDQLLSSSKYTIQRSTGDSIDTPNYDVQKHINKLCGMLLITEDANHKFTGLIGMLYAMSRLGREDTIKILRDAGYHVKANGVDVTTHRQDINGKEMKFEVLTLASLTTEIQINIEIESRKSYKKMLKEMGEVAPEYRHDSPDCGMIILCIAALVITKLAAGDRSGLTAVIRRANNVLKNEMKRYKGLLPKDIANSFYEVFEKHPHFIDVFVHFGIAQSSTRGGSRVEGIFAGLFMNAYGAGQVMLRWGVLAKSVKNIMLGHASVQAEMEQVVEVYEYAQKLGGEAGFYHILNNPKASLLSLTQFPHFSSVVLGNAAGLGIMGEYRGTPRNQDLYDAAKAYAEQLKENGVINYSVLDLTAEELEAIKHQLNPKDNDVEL
The data set is described as follows: (§2) Inhibition of Respiratory syncytial virus A2 protein N by luciferase reporter-based RSV minigenome assay.

Data set [6] has as its target T2, Nucleoprotein (Human respiratory syncytial virus A (strain A2)) (UniProt P03418).
T2 sequence (whole entry): T1 sequence (P03418 whole entry)
The data set is described as §2.

Data set [7] deals with Phosphoprotein (Human respiratory syncytial virus A (strain A2)) (UniProt P03421). Kind of data set: (§3) Inhibition of Respiratory syncytial virus A2 protein P by luciferase reporter-based RSV minigenome assay.
The target in another data set is Phosphoprotein (Human respiratory syncytial virus A (strain A2), UniProt P03421). The data set is described as §3.
For data set [8], the target named is T3, Protein M2-1 (Human respiratory syncytial virus A (strain A2)) (UniProt P04545).
T3 sequence (whole entry): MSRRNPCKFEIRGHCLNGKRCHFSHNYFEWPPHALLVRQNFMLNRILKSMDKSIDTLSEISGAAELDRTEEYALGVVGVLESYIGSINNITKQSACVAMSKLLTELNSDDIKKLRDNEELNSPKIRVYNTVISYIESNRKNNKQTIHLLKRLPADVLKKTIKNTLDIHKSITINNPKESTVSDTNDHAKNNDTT
The data set is described as follows: Inhibition of Respiratory syncytial virus A2 M2-1 by luciferase reporter-based RSV minigenome assay.

Data set [9] relates to Human respiratory syncytial virus A strain Long. Kind of data set: Antiviral activity against human respiratory syncytial virus A strain long infected in cotton rat assessed as reduction in NS1 expression administered intranasally pretreated for 4 hrs followed by viral infection measured after 4 days by RT-qPCR analysis. It is filed as functional. (In general: Real-time PCR tracks product formation cycle by cycle.)

Data set [10] shares this test system. Kind of data set: Antiviral activity against human respiratory syncytial virus A strain long infected in cotton rat assessed as reduction in lung viral load administered intranasally pretreated for 4 hrs followed by viral infection measured after 4 days by plaque assay. The data set is classed as functional.
Data set [11] in a line: Antiviral activity against human respiratory syncytial virus A strain long infected in cotton rat assessed as reduction in plaque forming units in lungs at 0.33 to 3.3 mg/ml administered intranasally pretreated for 4 hrs followed by viral infection measured after 4 days. It is filed as functional.

Here are results for 27 compounds from ChEMBL document CHEMBL4038291, “Discovery of novel benzothienoazepine derivatives as potent inhibitors of respiratory syncytial virus” (Bioorg Med Chem Lett, 2017).

Active and inactive are the calls of the source. The calls are words filed in the database; no cut-off is given here.

Sequence of Phosphoprotein (P03421 whole entry): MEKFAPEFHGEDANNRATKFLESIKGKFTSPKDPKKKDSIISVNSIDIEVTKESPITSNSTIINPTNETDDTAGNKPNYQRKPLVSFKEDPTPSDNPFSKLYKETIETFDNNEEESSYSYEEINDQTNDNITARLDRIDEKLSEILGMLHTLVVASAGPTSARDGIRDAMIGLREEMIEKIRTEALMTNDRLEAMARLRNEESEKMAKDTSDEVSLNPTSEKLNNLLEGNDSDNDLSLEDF
Sequence of Phosphoprotein (Human respiratory syncytial virus A (strain A2)) (P03421 whole entry): as above

Consider `Cc1cnc(N2CC3(CCOCC3)C2)c(C(=O)Nc2ccc(C(=O)N3CCc4cc(-c5ncc(C)[nH]5)sc4-c4ccccc43)cc2)c1`, for which the half-maximal inhibitory concentration (IC50) in data set [1] worked out at 3.3 nM; in data set [2], 0.7 nM. In data set [3], this compound registered a CC50 above 15500 nM.
With `CCc1cnc(N2CC3(CCOCC3)C2)c(C(=O)Nc2ccc(C(=O)N3CCc4cc(-c5nc6ccccc6[nH]5)sc4-c4ccccc43)cc2)c1`, the IC50 in data set [1] was found to be 13.3 nM; in [2], 0.7 nM. In addition, the 50% cytotoxic concentration (CC50) in data set [3] is above 14300 nM.
Take `CC(C)c1cnc(N2CC3(CCOCC3)C2)c(C(=O)Nc2ccc(C(=O)N3CCc4cc(-c5nc6ccccc6[nH]5)sc4-c4ccccc43)cc2)c1`: the IC50 in [1] is above 1410 nM; in [2] it was 5.7 nM. This compound showed a CC50 in [3] above 14100 nM.
For `O=C(Nc1ccccc1)c1cc2c(s1)-c1ccccc1N(C(=O)c1ccc(NC(=O)c3cccnc3N3CC4(CCOCC4)C3)cc1)CC2`, in that order: 283 nM, 0.5 nM and above 14900 nM.
As to `O=C(Nc1ccc(C(=O)N2CCc3cc(-c4nc5cncnc5[nH]4)sc3-c3ccccc32)cc1)c1cccnc1N1CC2(CCOCC2)C1`, the figures for the IC50 in [1] and in data set [2] were above 1500 nM and 13.1 nM, respectively. The 50% cytotoxic concentration (CC50) in [3] is above 14900 nM.
For `Cc1ccc(C(=O)Nc2ccc(C(=O)N3CCc4cc(-c5nc6ccccc6[nH]5)sc4-c4ccccc43)cc2)c(N2CC3(CCOCC3)C2)n1`, in that order: 5.2 to 13.1 nM, 0.3 to 0.8 nM and above 14600 nM.
Taken in the same sequence, the figures for `Cc1cnc(N2CC3(CCOCC3)C2)c(C(=O)Nc2ccc(C(=O)N3CCc4cc(-c5cn6ccccc6n5)sc4-c4ccccc43)cc2)c1` were 14.4 nM, 1.8 nM and above 14600 nM.
For `Cc1cccc2[nH]c(-c3cc4c(s3)-c3ccccc3N(C(=O)c3ccc(NC(=O)c5cccnc5N5CC6(CCOCC6)C5)cc3)CC4)nc12`, in that order: 52.9 nM, 0.6 nM and above 14600 nM.
Turning to `O=C(Nc1ccc(C(=O)N2CCc3cc(-c4nc5cnccc5[nH]4)sc3-c3ccccc32)cc1)c1cccnc1N1CC2(CCOCC2)C1`, the IC50 in data set [1] was 844 nM; in [2] it was 7.6 nM. Further, the 50% cytotoxic concentration (CC50) in data set [3] was above 14900 nM.
For `O=C(Nc1ccc(C(=O)N2CCc3cc(-c4nc5cc(C(F)(F)F)ccc5[nH]4)sc3-c3ccccc32)cc1)c1cccnc1N1CC2(CCOCC2)C1`, in that order: above 1360 nM, 3.1 nM and above 13600 nM.
On to `Cc1cnc(N2CC3(CCOCC3)C2)c(C(=O)Nc2ccc(C(=O)N3CCc4cc(-c5nc6cccc(F)c6[nH]5)sc4-c4ccccc43)cc2)c1`, for which, in data set [4], the outcome was inactive. In addition, the inhibition result in data set [5], in [6], in data set [7] and in data set [8] was “Dose-dependent effect” in each case. Further, the IC50 on Nucleoprotein was determined as 2 nM; against Phosphoprotein, 2 nM; in data set [1] it was 2.1 nM; in data set [2], 1.4 nM. Also, the Activity result in data set [9] was “Dose-dependent effect”; in data set [11], below 2.3 log10PFU. Further, the result in data set [10] was Active. In [3], this compound had a half-maximal cytotoxic concentration (CC50) above 14300 nM.
Turning to `Cc1cnc(N2CC3(CCOCC3)C2)c(C(=O)Nc2ccc(C(=O)N3CCc4cc(-c5nc(C)c(C)[nH]5)sc4-c4ccccc43)cc2)c1`, the concentration for half-maximal inhibition (IC50) in data set [1] was 6.2 nM; in data set [2], 1.6 nM. This compound also gave a CC50 in [3] above 15100 nM.
For `O=C(NC1CC1)c1cc2c(s1)-c1ccccc1N(C(=O)c1ccc(NC(=O)c3cccnc3N3CC4(CCOCC4)C3)cc1)CC2`, in that order: 286 nM, 2.2 nM and 6410 nM.
Taken in the same sequence, the figures for `N#Cc1ccc2[nH]c(-c3cc4c(s3)-c3ccccc3N(C(=O)c3ccc(NC(=O)c5cccnc5N5CC6(CCOCC6)C5)cc3)CC4)nc2c1` were 162 nM, 0.5 nM and above 14400 nM.
For `O=C(Nc1ccc(C(=O)N2CCc3cc(-c4nc5c(Cl)cccc5[nH]4)sc3-c3ccccc32)cc1)c1cccnc1N1CC2(CCOCC2)C1`, in that order: 30.7 nM, 0.8 nM and above 14200 nM.
With `O=C(Nc1ccc(C(=O)N2CCc3cc(-c4nc5c(C(F)(F)F)cccc5[nH]4)sc3-c3ccccc32)cc1)c1cccnc1N1CC2(CCOCC2)C1`, the IC50 in [1] was found to be 38.8 nM; in [2], 0.6 nM. In data set [3], this compound came in with a CC50 above 13600 nM.
Taken in the same sequence, the figures for `O=C(Nc1ccc(C(=O)N2CCc3cc(-c4cc5ccccc5[nH]4)sc3-c3ccccc32)cc1)c1cccnc1N1CC2(CCOCC2)C1` were 1020 nM, 1.5 nM and above 15000 nM.
Regarding `O=C(Nc1ccc(C(=O)N2CCc3cc(-c4nc5ccccc5[nH]4)sc3-c3ccccc32)cc1)c1cccnc1N1CC2(CCOCC2)C1`, the IC50 in data set [1] was 59.8 nM; in data set [2], 0.8 nM. The compound also registered a CC50 in data set [3] above 14900 nM.
For the compound `O=C(Nc1ccc(C(=O)N2CCc3cc(-c4nc5cc(Cl)ccc5[nH]4)sc3-c3ccccc32)cc1)c1cccnc1N1CC2(CCOCC2)C1`, the concentration for half-maximal inhibition (IC50) stood at 161 nM in data set [1] and 1.6 nM in [2]. In data set [3], the CC50 was above 14200 nM.
Taken in the same sequence, the figures for `O=C(Nc1ccc(C(=O)N2CCc3cc(-c4nc5c(F)cccc5[nH]4)sc3-c3ccccc32)cc1)c1cccnc1N1CC2(CCOCC2)C1` were 90.9 nM, 1.6 nM and above 14600 nM.
In the case of `Cc1ccnc(N2CC3(CCOCC3)C2)c1C(=O)Nc1ccc(C(=O)N2CCc3cc(-c4nc5ccccc5[nH]4)sc3-c3ccccc32)cc1`, the IC50 in [1] is above 1470 nM.
Turning to `Cc1cnc(N2CC3(CCOCC3)C2)c(C(=O)Nc2ccc(C(=O)N3CCc4cc(-c5nc6ccccc6[nH]5)sc4-c4ccccc43)cc2)c1`, the half-maximal inhibitory concentration (IC50) in [1] came to 5.2 nM; in data set [2] it was 0.5 nM. In data set [3], this compound yielded a CC50 above 14600 nM.
Taken in the same sequence, the figures for `O=C(Nc1ccc(C(=O)N2CCc3cc(-c4nc5ccccc5[nH]4)sc3-c3ccccc32)cc1)c1ccc(C(F)(F)F)nc1N1CC2(CCOCC2)C1` were above 1360 nM, 7.3 nM and above 13600 nM.
For `N#Cc1cccc2[nH]c(-c3cc4c(s3)-c3ccccc3N(C(=O)c3ccc(NC(=O)c5cccnc5N5CC6(CCOCC6)C5)cc3)CC4)nc12`, in that order: 69 nM, 0.6 nM and above 14400 nM.
Taken in the same sequence, the figures for `Cc1cnc(N2CC3(CCOCC3)C2)c(C(=O)Nc2ccc(C(=O)N3CCc4cc(-c5cc6ccccn6n5)sc4-c4ccccc43)cc2)c1` were 8.1 nM, 0.7 nM and above 14600 nM.
For the compound `O=C(Nc1ccc(C(=O)N2CCc3cc(-c4nc5ccccc5o4)sc3-c3ccccc32)cc1)c1cccnc1N1CC2(CCOCC2)C1`, the IC50 is above 1500 nM in [1] and 56 nM in data set [2]. In data set [3], this compound returned a CC50 above 14900 nM.
For `COc1ccc(C(=O)Nc2ccc(C(=O)N3CCc4cc(-c5nc6ccccc6[nH]5)sc4-c4ccccc43)cc2)c(N2CC3(CCOCC3)C2)n1`, in that order: 37.8 nM, 0.5 nM and above 14300 nM.

What is called IC50 is the concentration that inhibits the measured activity by half. What is called CC50 is the concentration at which the toxic effect on the cells reaches its halfway point. The low end stands for harm at low concentration, the high end for better tolerance by the cells.
